This note sets out measurements from ChEMBL document CHEMBL1143856, “Iromycins from Streptomyces sp. and from synthesis: new inhibitors of the mitochondrial electron transport chain” (Bioorg Med Chem, 2008).

SMILES strings stand for the structures.

What is called IC50 is the concentration needed to halve the response being measured.

Series [1] has as its target Mitochondrial complex I; NADH oxidoreductase (Bos taurus, UniProt P25708+P52505). Kind of series: Inhibition of NADH-ubiquinone oxidoreductase assessed as NADH oxidase activity in bovine heart submitochondrial particles. Format: protein-complex assay. The method in brief: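 Bovine heart mitochondria isolated by differential centrifugation and sonicated to submitochondrial particles. Assay buffer was 75 mM air-saturated Na/K phosphate, pH 7.4, with 1 mM EDTA and 1 mM MgCl2, and 42–219 µg/mL protein, at 30 °C. Inhibitors were added in methanol (≤2% v/v) with 4 min preincubation. Reaction started with 0.16 mM NADH; A340 decrease followed over 4 min. Means of 2–4 independent experiments.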

Series [2] deals with L929. Nature of the series: Cytotoxicity against mouse L929 fibroblasts. Type of series: cell-based.
A short description of series [3]: Cytotoxicity against human HM02 cells. Format: functional, cell-based. In short, it runs like this: (§1)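 Human gastric adenocarcinoma HM02, hepatocellular carcinoma HepG2 and breast adenocarcinoma MCF7 lines tested following NCI directives. Cytotoxicity expressed as IC50.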
Series [4] concerns HepG2. Kind of series: Cytotoxicity against human HepG2 cells. Format: functional, cell-based. In short, it runs like this:
as §1

Series [5] has as its system MCF7. Nature of the series: Cytotoxicity against human MCF7 cells. Type of series: functional, cell-based. The method in brief:
as §1

The test system of series [6] is Mus musculus. Kind of series: Toxicity in mouse at 100 mg/kg, ip. Type of series: organism-based. The arrangement: dose 100 mg/kg, route intraperitoneal. To be noted: in vivo.

Sequence of Mitochondrial complex I; NADH oxidoreductase (P25708 21-464 limits assumed, other chains not shown): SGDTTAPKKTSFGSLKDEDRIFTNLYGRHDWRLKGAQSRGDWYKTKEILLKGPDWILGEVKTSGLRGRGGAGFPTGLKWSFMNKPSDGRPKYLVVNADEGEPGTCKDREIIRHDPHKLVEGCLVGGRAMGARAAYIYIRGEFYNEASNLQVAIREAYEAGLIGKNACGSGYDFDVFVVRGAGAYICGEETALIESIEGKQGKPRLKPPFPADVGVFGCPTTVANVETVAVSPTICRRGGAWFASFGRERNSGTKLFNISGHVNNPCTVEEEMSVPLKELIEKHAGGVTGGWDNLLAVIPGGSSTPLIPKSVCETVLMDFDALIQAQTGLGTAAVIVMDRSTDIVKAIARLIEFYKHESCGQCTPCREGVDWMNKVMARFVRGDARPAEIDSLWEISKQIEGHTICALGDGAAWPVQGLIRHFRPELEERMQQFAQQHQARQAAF

For `CCCc1c(C/C=C(\C)C/C=C/C(C)C)[nH]c(=O)c(C)c1OC(C)=O` [IROMYCIN AA], in series [1], the IC50 was more than 23.4 µM.

In the case of `CCCc1c(CCC(C)CCCC(C)C)[nH]c(=O)c(C)c1O` (centres undefined) [IROMYCIN AH], the IC50 in series [1] turned out to be 2.21 µM.

As to `CCCc1c(C/C=C(\C)C/C=C/C(C)C)[nH]c(=O)c(C)c1OC` [IROMYCIN AM], the IC50 in series [1] is 2.8 µM. On the same count and under the same terms, with `CCCc1c(C/C=C(\C)C/C=C/C(C)C)oc(=O)c(C)c1O` [IROMYCIN AO] the figure was more than 26.6 µM. In the case of `CCCc1c(C/C=C(\C)C/C=C/C(C)C)[nH]c(=O)c(C)c1O` [IROMYCIN A], the IC50 was 66 µM in series [2]; more than 30 µM in series [3]; more than 30 µM in series [4]; more than 30 µM in series [5]; 0.461 µM in series [1]. In series [6], the Activity entry is reported as “Non-toxic”. With `CCCc1c(C/C=C(\C)C/C=C/C(C)(C)O)[nH]c(=O)c(C)c1OC(C)=O` [IROMYCIN BA], the IC50 in series [1] is more than 22.4 µM.

On to `CCCc1c(C/C=C(\C)C/C=C/C(C)(C)O)[nH]c(=O)c(C)c1OC` [IROMYCIN BM], for which, in series [1], the IC50 was more than 24.3 µM. Take `CCCc1c(C/C=C(\C)C/C=C/C(C)(C)O)[nH]c(=O)c(C)c1O` [IROMYCIN B]: the IC50 in series [2] was 66 µM; in series [3], more than 30 µM; in series [4], more than 30 µM; in series [5] it was more than 30 µM; in series [1] it was 17.8 µM. `CC/C=C/C/C(C)=C/Cc1[nH]c(=O)c(C)c(O)c1CCC` [IROMYCIN C]: the IC50 in series [1] amounted to 3.52 µM.

Regarding `CCCc1c(C/C=C(\C)C/C=C/C(C)O)[nH]c(=O)c(C)c1O` (centres undefined) [IROMYCIN D], the IC50 in series [1] was more than 26.5 µM. Same read-out and setting: with `CCCC1(O)C(C/C=C(\C)C/C=C/C(C)C)=NC(=O)C(C)=C1O` (centres undefined) [IROMYCIN E] the figure was more than 25.3 µM.

With `CCCC1=C(C/C=C(\C)C/C=C/C(C)C)N=C(O)C(C)(O)C1=O` (centres undefined) [IROMYCIN F], the IC50 in series [1] was more than 25.3 µM. On the same count and under the same terms, with `CCCCC/C(C)=C/Cc1oc(=O)c(C)c(O)c1CCC` [IROMYCIN MO] the figure was 8.55 µM. In the case of `CCCCC/C(C)=C/Cc1[nH]c(=O)c(C)c(O)c1CCC` [IROMYCIN M], the IC50 in series [2] was found to be 66 µM; in series [1], 1.01 µM. `CCCc1c(C/C=C(\C)C/C=C/C(C)(C)C)oc(=O)c(C)c1O` [IROMYCIN SO]: the half-inhibitory concentration (IC50) in series [1] came to 15.1 µM.

For the molecule `CCCc1c(C/C=C(\C)C/C=C/C(C)(C)C)[nH]c(=O)c(C)c1O` [IROMYCIN S], the IC50 in series [2] was 10 µM; in series [1] it was 0.183 µM.

As to `C/C=C(\C)[C@H](O)[C@H](C)/C=C(C)/C=C/C/C(C)=C/Cc1nc(OC)c(OC)c(O)c1C` [PIERICIDIN A], the IC50 in series [2] was found to be 0.00043 µM; in series [1], 0.005 µM.
